Results from PubChem BioAssay AID624401 (The Scripps Research Institute Molecular Screening Center, 2012).
The source made the active and inactive calls.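 How the source made its calls: active means activation of 20% or more; inactive means activation below 20%, including negative responses.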

Molecular target: Aryl hydrocarbon receptor (Homo sapiens) (UniProt P35869)
Experiment: AhR reporter activation, late-stage follow-up, counter-screen for AHR activator project, luminescence, HG2L7.5c1 cells, set 2 (AID 624401)
Conditions: HG2L7.5c1 HepG2 DRE-luciferase reporter, 24 h; for activation: at 10 µM, stronger effect = higher value
How it was run: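 Assay system: HepG2-derived HG2L7.5c1 AHR luciferase reporter cells. Probe or stimulus: reporter construct with MMTV promoter plus 20 murine CYP1A1 DREs. Times: 24 h compound exposure, 37 °C. Measured by: lysate luminescence. Read-out basis: % of maximal TCDD response, Hill-fit EC50. Controls: maximal TCDD induction as high control. Replicates: triplicate wells per compound.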

Chain of Aryl hydrocarbon receptor (Homo sapiens) (P35869 whole entry, looked up): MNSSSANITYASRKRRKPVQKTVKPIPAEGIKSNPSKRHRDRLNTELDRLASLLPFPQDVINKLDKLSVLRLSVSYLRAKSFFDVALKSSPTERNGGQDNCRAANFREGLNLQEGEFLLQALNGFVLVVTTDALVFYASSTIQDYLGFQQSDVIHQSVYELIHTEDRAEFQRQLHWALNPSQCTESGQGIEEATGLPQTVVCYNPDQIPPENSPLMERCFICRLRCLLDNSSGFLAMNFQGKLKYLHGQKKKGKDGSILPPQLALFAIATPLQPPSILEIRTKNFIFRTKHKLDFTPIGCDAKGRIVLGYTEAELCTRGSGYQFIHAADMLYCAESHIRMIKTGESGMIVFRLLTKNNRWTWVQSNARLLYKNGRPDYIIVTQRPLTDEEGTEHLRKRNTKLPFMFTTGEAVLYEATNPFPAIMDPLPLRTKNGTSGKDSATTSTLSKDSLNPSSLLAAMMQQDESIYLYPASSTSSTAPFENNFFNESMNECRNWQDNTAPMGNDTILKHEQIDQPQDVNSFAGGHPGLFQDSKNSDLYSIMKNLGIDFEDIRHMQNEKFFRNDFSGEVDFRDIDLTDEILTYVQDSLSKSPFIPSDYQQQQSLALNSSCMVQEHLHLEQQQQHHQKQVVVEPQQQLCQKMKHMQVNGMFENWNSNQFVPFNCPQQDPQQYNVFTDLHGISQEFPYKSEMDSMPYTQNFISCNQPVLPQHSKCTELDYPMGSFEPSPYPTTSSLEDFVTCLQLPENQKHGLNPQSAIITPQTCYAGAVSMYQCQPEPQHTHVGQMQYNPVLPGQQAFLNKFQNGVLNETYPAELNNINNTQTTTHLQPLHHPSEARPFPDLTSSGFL

| SMILES | activation | EC50 [nM] |
| --- | --- | --- |
| COc1ccc(O)c(-c2cc(-c3cccs3)[nH]n2)c1 | inactive | – |
| Cc1csc(SCC(=O)Nc2ccccn2)n1 | inactive | – |
| COc1ccc(NC(=O)c2ccc(C(=O)Nc3ccc(OC)cc3OC)nc2)c(OC)c1 | inactive | – |
| COc1ccc(-c2cc(-c3ccc(C)cc3O)[nH]n2)cc1 | 15.6% | – |
| CCOC(=O)c1c(C)nn(-c2cc(Cl)ccc2Cl)c1C | inactive | – |
| Nc1nc(Cl)cc(Nc2ccc(Oc3ccccc3)cc2)n1 | 25.2% | – |
| Cc1ccnc(NC(=O)CSc2nc3ccccc3s2)c1 | inactive | – |
| Cc1cccc(C)c1NC(=O)c1ccc(C(=O)Nc2c(C)cccc2C)nc1 | inactive | – |
| O=C(CSc1nc(-c2ccc(F)cc2)cs1)Nc1ccccn1 | inactive | – |
| Cc1ccc(-c2cc(-c3cccc(F)c3)n[nH]2)c(O)c1 | – | 650 |
| Cc1ccc(-c2cc(-c3ccc(Cl)cc3)n[nH]2)c(O)c1 | – | 4000 |
| Cc1cccc(NC(=O)c2cc(-c3ccc(C)cc3O)n[nH]2)c1 | inactive | – |
| Cc1ccc(NC(=O)c2ccc(C(=O)Nc3ccc(C)cc3C)nc2)c(C)c1 | inactive | – |
| COc1ccc(Nc2cc(Cl)nc(N)n2)cc1 | inactive | – |
| O=C(CSc1nc2ccccc2s1)Nc1ccc(Cl)cn1 | inactive | – |

Second part, the compound after the results:

| activation | EC50 [nM] | SMILES |
| --- | --- | --- |
| inactive | – | Cc1cc(Nc2ccc(F)cc2)nc(N)n1 |
| 32% | – | Cc1ccc(O)c(-c2cc(-c3ccccc3Cl)[nH]n2)c1 |
| 18.9% | – | O=C(CSc1nc2ccccc2s1)Nc1ccccn1 |
| 48.4% | – | CCOc1ccccc1NC(=O)c1ccc(C(=O)Nc2ccccc2OCC)nc1 |
| inactive | – | COc1ccc(Cl)cc1NC(=O)c1ccc(C(=O)Nc2cc(Cl)ccc2OC)nc1 |
| inactive | – | COc1ccc(Nc2cc(Cl)nc(N)n2)cc1OC |
| inactive | – | Cc1cc(Br)cc(C)c1Nc1ccnc(Nc2ccc(C#N)cc2)n1 |
| – | 250 | Cc1ccc(-c2cc(-c3ccc(F)cc3)n[nH]2)c(O)c1 |
| inactive | – | CN(Cc1cc(-c2cccs2)n[nH]1)Cc1coc2ccccc2c1=O |
| inactive | – | Nc1nc(Cl)cc(Nc2ccccc2F)n1 |
